The values that follow come from ChEMBL document CHEMBL1255448, “The 6-aminoquinolone WC5 inhibits human cytomegalovirus replication at an early stage by interfering with the transactivating activity of viral immediate-early 2 protein” (Antimicrob Agents Chemother, 2010).

Activity calls are given as the source filed them. No cut-off for these calls is given here. *1 amine or outer side, *2 acyl side, *3 side chain or, on linkers, in order; H or OH if unused. Where a SMILES comes first, the peptide text is derived from it. Bridges are numbered along the chain shown (N, C = ends). Roman numbers before positions name the chains, in order. [ ]: non-standard residue; d: D form. Actinocin(9to1) = Cc1c2oc3c(C)ccc(C(=O)[*:1])c3nc-2c(C(=O)[*:2])c(N)c1=O; NMeV = CN[C@H](C(=O)O)C(C)C; Sar = CNCC(=O)O

Data set [1] concerns Human betaherpesvirus 5. The data set can be described thus: Antiviral activity against 0.1 MOI human cytomegalovirus AD169 infected in human HFF assessed as inhibition of late phase UL55 protein expression after 72 hrs of infection by Western blot analysis. The data set is classed as functional, organism-based. In short, it runs like this: (§1)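 HFF infected with HCMV AD169 at MOI 0.1 PFU/cell, treated with 50 µM compound or 0.2% DMSO. ActD 5 µg/ml, CHX 75 µg/ml and FOS 750 µM served as controls. Harvests at 24, 48 and 72 h p.i. were lysed in NP-40 buffer, then SDS-PAGE and PVDF blotting. Probes were anti-IE1/IE2 (p72/p86) MAb or anti-UL55, then HRP secondary and ECL. β-actin reprobe was the internal control.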
Background: In western blotting, separated proteins are transferred to a membrane and probed.

Data set [2] is described as follows: Inhibition of human cytomegalovirus DNA polymerase catalytic subunit UL54 assessed as incorporation of [3H]dTTP. Set-up: species or system Human betaherpesvirus 5. The gist of the method: (§2)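 Filter-based assay with purified baculovirus-expressed UL54 catalytic subunit, alone or with UL44 accessory subunit. Incorporation of [3H]dTTP into poly(dA)-oligo(dT)12-18 template-primer was measured across serial compound dilutions, with FOS as control. Means ± standard deviations from four independent experiments.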

Data set [3] can be described thus: Inhibition of human cytomegalovirus DNA polymerase catalytic subunit UL54/UL44 assessed as incorporation of [3H]dTTP. Set-up: species or system Human betaherpesvirus 5. In short, it runs like this: as §2
The subject of data set [4] is Human betaherpesvirus 5. The data set can be described thus: Antiviral activity against human cytomegalovirus AD169 infected in human HFF assessed as inhibition of plaque formation by plaque reduction assay. The note with it: Human betaherpesvirus 5, AD169. The class given is functional, organism-based. The gist of the method: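 Plaque reduction against AD169 in HFF. EC50 is the concentration giving 50% inhibition of plaque formation, reported as mean ± SD of at least three independent experiments run in duplicate.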

Data set [5] can be described thus: Cytotoxicity against human HFF by MTT assay. The data set is classed as cell-based. Particulars: HFF cells. In short, it runs like this: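 Cytotoxicity in HFF was measured by MTT reduction. CC50 is the concentration causing 50% cytotoxicity, reported as mean ± SD of at least three independent experiments run in quadruplicate.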
In general terms: Formazan colour is commonly taken as a measure of viable cells.

A short description of data set [6]: Selectivity index, ratio of CC50 for human HFF to EC50 for human cytomegalovirus AD169. The gist of the method: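 Selectivity index is CC50 from the HFF MTT assay divided by EC50 from the AD169 plaque reduction assay in HFF.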
For data set [7], the system named is Human betaherpesvirus 5. The data set can be described thus: Antiviral activity against 0.1 MOI human cytomegalovirus AD169 infected in human HFF assessed as inhibition of early phase UL54 mRNA expression after 16 hrs by RT-PCR analysis.
Data set [8] relates to Human betaherpesvirus 5. The data set can be described thus: Antiviral activity against 0.1 MOI human cytomegalovirus AD169 infected in human HFF assessed as inhibition of immediate early phase P86 protein expression after 24 hrs by Western blot analysis. The class given is functional, organism-based. The gist of the method: as §1
The subject of data set [9] is Human betaherpesvirus 5. The data set can be described thus: Antiviral activity against 0.1 MOI human cytomegalovirus AD169 infected in human HFF assessed as inhibition of immediate early phase P72 protein expression after 24 hrs by Western blot analysis. The class given is functional, organism-based. The gist of the method:
as §1

Data set [10] concerns Human betaherpesvirus 5. The data set can be described thus: Antiviral activity against 0.1 MOI human cytomegalovirus AD169 infected in human HFF assessed as inhibition of early phase UL84 mRNA expression after 16 hrs by RT-PCR analysis.
Data set [11] has as its system Human betaherpesvirus 5. Kind of data set: Antiviral activity against 0.1 MOI human cytomegalovirus AD169 infected in human HFF assessed as inhibition of immediate early phase mRNA expression after 48 hrs by RT-PCR analysis. The class given is functional, organism-based. The gist of the method:
(§3)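 HFF seeded at 6×10^5 per well, infected with AD169 at MOI 0.1 PFU/cell, then given 50 µM drug or 0.2% DMSO. ActD 5 µg/ml, CHX 75 µg/ml and FOS 750 µM served as IE, E and L transcription controls. Total RNA was taken at 16 and 48 h p.i.; 1 µg was reverse-transcribed with random hexamers and MuLV RT. PCR used UL122/UL123 (IE), UL54/UL84 (E) and UL55/UL75 (L) primers with a β-actin control, and products were read on ethidium bromide agarose gels.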

Data set [12] deals with Human betaherpesvirus 5. Kind of data set: Antiviral activity against 0.1 MOI human cytomegalovirus AD169 infected in human HFF assessed as inhibition of early phase mRNA expression after 16 hrs by RT-PCR analysis. The class given is functional, organism-based. The gist of the method:
as §3

The test system of data set [13] is Human betaherpesvirus 5. The data set can be described thus: Antiviral activity against 0.1 MOI human cytomegalovirus AD169 infected in human HFF assessed as inhibition of late phase mRNA expression after 16 hrs by RT-PCR analysis. The class given is functional, organism-based. In short, it runs like this: as §3
Data set [14] deals with Human betaherpesvirus 5. Kind of data set: Antiviral activity against 0.1 MOI human cytomegalovirus AD169 infected in human HFF assessed as inhibition of early phase mRNA expression after 48 hrs by RT-PCR analysis. The data set is classed as functional, organism-based. In short, it runs like this:
as §3

Data set [15] relates to Human betaherpesvirus 5. The data set can be described thus: Antiviral activity against 0.1 MOI human cytomegalovirus AD169 infected in human HFF assessed as inhibition of immediate early phase mRNA expression after 16 hrs by RT-PCR analysis. The data set is classed as functional, organism-based. In short, it runs like this:
as §3

For data set [16], the system named is Human betaherpesvirus 5. Kind of data set: Antiviral activity against 1 MOI human cytomegalovirus AD169 infected in human HFF assessed as virus yield reduction by yield reduction assay. The class given is functional, organism-based. Particulars: Human betaherpesvirus 5, AD169.
The subject of data set [17] is Human betaherpesvirus 5. The data set can be described thus: Antiviral activity against 0.1 MOI human cytomegalovirus AD169 infected in human HFF assessed as virus yield reduction by yield reduction assay. The data set is classed as functional, organism-based. Particulars: Human betaherpesvirus 5, AD169.
Data set [18] has as its system Human betaherpesvirus 5. Kind of data set: Antiviral activity against 0.1 MOI human cytomegalovirus AD169 infected in human HFF assessed as inhibition of viral replication up to 72 hrs post infection. The data set is classed as functional, organism-based.
Data set [19] concerns Human betaherpesvirus 5. The data set can be described thus: Antiviral activity against 0.1 MOI human cytomegalovirus AD169 infected in human U373-MG cells expressing UL54-EGFP reporter assessed as inhibition of EGFP expression after 48 hrs of infection by confocal fluorescence microscopy. The class given is functional, organism-based. Particulars: U-373MG ATCC. The gist of the method:
(§4)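 Stable U373-MG reporter cells were seeded on coverslips at 3×10^5 per well and infected with AD169 at MOI 0.1 or 0.5. They were then treated with 50 µM drug, 5 µM fomivirsen (also given 1 h before and during infection) or 0.2% DMSO. At 48 h p.i. cells were fixed in 4% paraformaldehyde for 15 min, and EGFP-positive cells were counted by confocal microscopy at 20×.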

Data set [20] has as its system Human betaherpesvirus 5. Kind of data set: Antiviral activity against 0.1 MOI human cytomegalovirus AD169 infected in human U373-MG cells expressing UL112/113-EGFP reporter assessed as inhibition of EGFP expression after 48 hrs of infection by confocal fluorescence microscopy. The class given is functional, organism-based. Particulars: U-373MG ATCC. The gist of the method: as §4

Regarding `O=C(NCP(=O)(O)O)OCc1ccccc1` [(BENZYLOXYCARBONYLAMINO)METHYLPHOSPHONIC ACID], in [1], the inhibition entry is “Active”. Further, the concentration for half-maximal inhibition (IC50) (commonly the concentration at which inhibition is half-maximal) in data set [2] was found to be 3.1 µM; in [3], 5.5 µM.
For the compound `O=C(O)c1cn(C2CC2)c2cc(N3CCN(c4ccccn4)CC3)ccc2c1=O`, the 50% effective concentration (EC50) – broadly, the concentration at which the effect is half-maximal – in data set [4] turned out to be 5600 nM. It took 390 µM to reach half-maximal cytotoxicity in data set [5] (CC50). The “Selectivity Index” value in data set [6] is listed as 70.
As to `Nc1cc2c(=O)c(C(=O)O)cn(C3CC3)c2cc1N1CCN(c2nc3ccccc3s2)CC1`, the EC50 in [4] was determined as 20 nM. Further, the “Selectivity Index” value in data set [6] is 225.
For `CC(C)(C)n1cc(C(=O)O)c(=O)c2cc(N)c(N3CCN(c4nc5ccccc5s4)CC3)cc21`, the EC50 in data set [4] turned out to be 180 nM. Besides, in data set [5], the CC50 (commonly the concentration giving 50% cytotoxicity) came to 5.8 µM. For the same compound, the “Selectivity Index” value in data set [6] is 32.
The matching figures for `CCOC(=O)c1cn(C2CC2)c2cc(N3CCN(c4ccccn4)CC3)c(N)cc2c1=O`: greater than 50000 nM, 409 µM and greater than 8.
For `CC(C)(C)n1cc(C(=O)O)c(=O)c2cc(N)c(N3CCN(c4ccccn4)CC3)cc21`, in that order: 36700 nM, no less than 475 µM and “>=13”.
As to `C[C@@H]1C[C@@H]([C@H](O)CC2CC(=O)NC(=O)C2)C(=O)[C@@H](C)C1`, the inhibition result in data set [7], in data set [8], in [9] and in data set [10] was “Active” each time.
In the case of `Cc1c2oc3c(C)ccc(C(=O)N[C@@H]4C(=O)N[C@H](C(C)C)C(=O)N5CCC[C@H]5C(=O)N(C)CC(=O)N(C)[C@@H](C(C)C)C(=O)O[C@@H]4C)c3nc-2c(C(=O)N[C@@H]2C(=O)N[C@H](C(C)C)C(=O)N3CCC[C@H]3C(=O)N(C)CC(=O)N(C)[C@@H](C(C)C)C(=O)O[C@@H]2C)c(N)c1=O` (I: T[dV]P[Sar][NMeV] / II: T[dV]P[Sar][NMeV]; ester I:1-I:C, II:1-II:C; linker I:N-II:N via Actinocin(9to1)), the inhibition entry in data set [11], in [12], in data set [13], in [14] and in [15] was “inactive” throughout.
For the compound `Nc1nc2c(ncn2COC(CO)CO)c(=O)[nH]1` [GANCICLOVIR], the EC90 (in general, the concentration needed for an effect of 90%) turned out to be 800 nM in [16] and 1000 nM in [17]. In data set [4], the EC50 came out at 1900 nM. Also, the “Selectivity Index” value in data set [6] is given as 289. Further, the result in data set [18] was inactive.
In the case of FOMIVIRSEN SODIUM, the inhibition result in data set [19] and in data set [20] was “Active” in each case.
As for `Cn1cc(C(=O)O)c(=O)c2cc(N)c(N3CCN(c4ccccn4)CC3)cc21`, the 50% effective concentration (EC50) in data set [4] is 700 nM. For the same compound, the “Selectivity Index” value in data set [6] is reported as 77.
